According to ChEMBL document CHEMBL1122676, “2,3-Dimethyl-1,4-naphthoquinone derivatives as bioreductive alkylating agents with cross-linking potential” (1984):

Legend:
Format in all cases: functional
Mus musculus [1] = experiment: Compound was evaluated for anticancer activity against Sarcoma180 tumor bearing mice by measuring average weight (dose 10 mg/kg daily)
Procedure, shortened: (§1)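 Sarcoma 180 ascites-bearing CDF1 mice (~10^6 cells ip) dosed ip daily for 6 consecutive days starting 24 h after implantation, drug suspended with 20% aqueous Tween 80 in isotonic saline. Mice weighed during the experiment; percent body weight change from onset to end of therapy recorded as the toxicity index, average per group; 5–15 mice per value.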

Mus musculus [2] = experiment: Compound was evaluated for anticancer activity against Sarcoma180 tumor bearing mice by measuring average weight (dose 2.5 mg/kg daily); procedure, shortened: as §1
Mus musculus [3] = experiment: Compound was evaluated for anticancer activity against Sarcoma180 tumor bearing mice by measuring average weight (dose 5 mg/kg daily); procedure, shortened: as §1
Mus musculus [4] = experiment: Compound was evaluated for anticancer activity against Sarcoma180 tumor bearing mice by measuring T/C X 100 (dose 10 mg/kg daily)
Procedure, shortened: (§2)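 CDF1 mice given ~10^6 Sarcoma 180 ascites cells ip (from 7-day donor ascites, saline-diluted); compound as fine suspension in a few drops 20% aqueous Tween 80 made up in isotonic saline, 0.5 mL ip once daily for 6 days from 24 h post-implant. Survival time of treated vs vehicle-injected controls expressed as T/C × 100; 5–15 mice per value.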

Mus musculus [5] = experiment: Compound was evaluated for anticancer activity against Sarcoma180 tumor bearing mice by measuring T/C X 100 (dose 2.5 mg/kg daily); procedure, shortened: as §2
Mus musculus [6] = experiment: Compound was evaluated for anticancer activity against Sarcoma180 tumor bearing mice by measuring T/C X 100 (dose 5 mg/kg daily); procedure, shortened: as §2
Mus musculus [7] = experiment: Compound was evaluated for anticancer activity against Sarcoma180 tumor bearing mice by measuring average weight (dose 3.25 mg/kg daily); procedure, shortened: as §1
Mus musculus [8] = experiment: Compound was evaluated for anticancer activity against Sarcoma180 tumor bearing mice by measuring average weight (dose 7.5 mg/kg daily); procedure, shortened: as §1
Mus musculus [9] = experiment: Compound was evaluated for anticancer activity against Sarcoma180 tumor bearing mice by measuring T/C X 100 (dose 15 mg/kg daily); procedure, shortened: as §2
Mus musculus [10] = experiment: Compound was evaluated for anticancer activity against Sarcoma180 tumor bearing mice by measuring T/C X 100 (dose 3.25 mg/kg daily); procedure, shortened: as §2
Mus musculus [11] = experiment: Compound was evaluated for anticancer activity against Sarcoma180 tumor bearing mice by measuring T/C X 100 (dose 7.5 mg/kg daily); procedure, shortened: as §2
Mus musculus [12] = experiment: Compound was evaluated for anticancer activity against Sarcoma180 tumor bearing mice by measuring average weight (dose 15 mg/kg daily); procedure, shortened: as §1

**Q.** How did the Average weight (Mus musculus [1]) turn out when `CNC(=O)OCC1=C(COC(=O)NC)C(=O)c2ccccc2C1=O` was run?
**A.** -10%

**Q.** What about the Average weight (Mus musculus [2]) of the same molecule?
**A.** 3.8%

**Q.** And the Average weight (Mus musculus [3])?
**A.** -7.6%

**Q.** And the T/C (Mus musculus [4])?
**A.** 200

**Q.** What about the T/C (Mus musculus [5]) of the same molecule?
**A.** 266

**Q.** What about the T/C (Mus musculus [6]) of the same molecule?
**A.** 177

**Q.** `O=C1C(CBr)=C(CBr)C(=O)c2ccccc21` was tested. Which Average weight (Mus musculus [7]) did it give?
**A.** -8.8%

**Q.** What about the Average weight (Mus musculus [8]) of the same molecule?
**A.** -14.3%

**Q.** What about the T/C (Mus musculus [9]) of the same molecule?
**A.** 140

**Q.** And the T/C (Mus musculus [10])?
**A.** 165

**Q.** What about the T/C (Mus musculus [11]) of the same molecule?
**A.** 130

**Q.** And the Average weight (Mus musculus [12])?
**A.** -14.1%

**Q.** Which results are given for `O=C1C(CCl)=C(CCl)C(=O)c2ccccc21`?
**A.** Average weight (Mus musculus [7]): -15.1%; Average weight (Mus musculus [8]): -10.3%; T/C (Mus musculus [9]): 122; T/C (Mus musculus [10]): 100; T/C (Mus musculus [11]): 158; Average weight (Mus musculus [12]): -15.6%

**Q.** Which results are given for `CS(=O)(=O)OCC1=C(COS(C)(=O)=O)C(=O)c2ccccc2C1=O`?
**A.** Average weight (Mus musculus [1]): -2%; Average weight (Mus musculus [2]): 18.4%; Average weight (Mus musculus [3]): 5.9%; T/C (Mus musculus [4]): 232; T/C (Mus musculus [5]): 114; T/C (Mus musculus [6]): 204

**Q.** Which results are given for `O=C(NCCCl)OCC1=C(COC(=O)NCCCl)C(=O)c2ccccc2C1=O`?
**A.** Average weight (Mus musculus [1]): -7.8%; Average weight (Mus musculus [2]): 0%; Average weight (Mus musculus [3]): -4.3%; T/C (Mus musculus [4]): 189; T/C (Mus musculus [5]): 230; T/C (Mus musculus [6]): 209

**Q.** Which Average weight (Mus musculus [7]) does the source give for `O=C1C(CO)=C(CO)C(=O)c2ccccc21` here?
**A.** 10.8%

**Q.** And the Average weight (Mus musculus [8])?
**A.** -14.3%

**Q.** What about the T/C (Mus musculus [9]) of the same molecule?
**A.** 37

**Q.** What about the T/C (Mus musculus [10]) of the same molecule?
**A.** 55

**Q.** What about the T/C (Mus musculus [11]) of the same molecule?
**A.** 51

**Q.** What about the Average weight (Mus musculus [12]) of the same molecule?
**A.** -9.9%

**Q.** For `CC1=C(C)C(=O)c2ccccc2C1=O`, which Average weight (Mus musculus [7]) is on record?
**A.** 1.4%

**Q.** And the Average weight (Mus musculus [8])?
**A.** 1.3%

**Q.** And the T/C (Mus musculus [9])?
**A.** 103

**Q.** And the T/C (Mus musculus [10])?
**A.** 104

**Q.** What about the T/C (Mus musculus [11]) of the same molecule?
**A.** 78

**Q.** And the Average weight (Mus musculus [12])?
**A.** 0.5%

**Q.** `Cc1ccc(S(=O)(=O)OCC2=C(COS(=O)(=O)c3ccc(C)cc3)C(=O)c3ccccc3C2=O)cc1` was tested. Which Average weight (Mus musculus [1]) did it give?
**A.** 13.8%

**Q.** What about the Average weight (Mus musculus [2]) of the same molecule?
**A.** 22.3%

**Q.** What about the Average weight (Mus musculus [3]) of the same molecule?
**A.** 21%

**Q.** And the T/C (Mus musculus [4])?
**A.** 126

**Q.** What about the T/C (Mus musculus [5]) of the same molecule?
**A.** 130

**Q.** And the T/C (Mus musculus [6])?
**A.** 138
